ChEMBL document CHEMBL2380273, “Discovery of potent transient receptor potential vanilloid 1 antagonists: design and synthesis of phenoxyacetamide derivatives” (Bioorg Med Chem Lett, 2013)

The compounds below were run on Rattus norvegicus (assay: Reduction of cyclophosphamide-induced voiding frequency in iv dosed Sprague-Dawley rat cystitis and pollakiuria model measured for 20 mins).
Assay type: functional, organism-based
Outline: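 Female Sprague–Dawley rats given cyclophosphamide 150 mg/kg ip. Bladder catheter implanted 4 h later, with saline infused at 3.6 mL/h for continuous cystometry. Once voiding frequency was stable, dosed iv with test agent or vehicle (20% cremophor EL). Voids counted for 20 min before and after dosing and expressed as % change. n=4, mean ± SEM; Bartlett's then Williams' test versus vehicle.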

For `CN(CCO)c1ccc(NC(=O)COc2ccc(C(C)(C)C)cc2)cn1`, which Activity is on record?
The Activity was “Dose-dependent effect”.

What follows are compounds tested on Rattus norvegicus (assay: Suppression of capsaicin-induced bladder contraction in iv dosed Sprague-Dawley rat overactive bladder model).
Assay type: functional, organism-based
Outline: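 Female Sprague–Dawley rats anesthetized with urethane (1.0 g/kg ip) and bladder catheterized via the urethra, with saline infused at 3.0 mL/h for 5 min for basal pressure. Capsaicin 30 μg/kg iv given every 10 min. After stable contractions, test agent or vehicle (20% cremophor EL) given iv, followed by capsaicin again. Reported as % change in contraction. n=4, mean ± SEM; Bartlett's then Williams' test versus vehicle.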

For `CN(CCO)c1ccc(NC(=O)COc2ccc(C(C)(C)C)cc2)cn1`, which Activity is on record?
Its Activity is “Dose-dependent effect”.

These compounds were tested against Transient receptor potential cation channel subfamily V member 1 (Homo sapiens, UniProt Q8NER1) (assay: Antagonist activity at human TRPV1 transfected in CHOK1 cells assessed as inhibition of capsaicin-induced intracellular calcium level measured for 120 secs by FLIPR analysis).
Assay type: cell-based, CHO-K1
Outline: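 CHO-K1 cells stably expressing hTRPV1, grown to 90% confluency, loaded 90 min at rt with Fluo4-AM (2 μM) in HBSS/20 mM HEPES pH 7.4, then washed three times. Test agent added at various concentrations together with 100 nM capsaicin. Peak fluorescence over 120 s averaged in triplicate. IC50 is the concentration giving 50% inhibition of the capsaicin control response.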

Transient receptor potential cation channel subfamily V member 1, sequence (Q8NER1 whole entry): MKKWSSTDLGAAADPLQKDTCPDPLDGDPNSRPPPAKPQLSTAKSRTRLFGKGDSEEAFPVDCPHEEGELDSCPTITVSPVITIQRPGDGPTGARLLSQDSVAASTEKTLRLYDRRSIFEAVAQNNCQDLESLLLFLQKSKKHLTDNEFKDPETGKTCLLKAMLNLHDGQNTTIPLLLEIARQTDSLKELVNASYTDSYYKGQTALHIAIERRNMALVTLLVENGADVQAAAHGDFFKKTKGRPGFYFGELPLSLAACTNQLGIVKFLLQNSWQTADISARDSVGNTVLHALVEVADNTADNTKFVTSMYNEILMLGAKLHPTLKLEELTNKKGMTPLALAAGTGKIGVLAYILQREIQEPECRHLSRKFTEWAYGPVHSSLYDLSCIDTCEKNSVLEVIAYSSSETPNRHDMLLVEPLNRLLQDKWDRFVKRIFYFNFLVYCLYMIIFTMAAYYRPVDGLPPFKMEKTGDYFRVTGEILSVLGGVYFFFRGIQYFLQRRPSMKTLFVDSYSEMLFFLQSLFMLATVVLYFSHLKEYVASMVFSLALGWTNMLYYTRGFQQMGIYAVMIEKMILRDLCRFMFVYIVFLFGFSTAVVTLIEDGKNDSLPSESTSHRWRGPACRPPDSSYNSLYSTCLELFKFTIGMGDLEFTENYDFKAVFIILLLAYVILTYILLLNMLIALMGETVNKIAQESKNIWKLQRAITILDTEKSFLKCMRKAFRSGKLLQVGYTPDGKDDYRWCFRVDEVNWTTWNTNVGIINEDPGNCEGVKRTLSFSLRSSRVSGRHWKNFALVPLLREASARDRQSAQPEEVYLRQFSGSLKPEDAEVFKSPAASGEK

With `CN(CCO)c1ccc(NC(=O)COc2cccc(C(C)(C)C)c2)cn1` as the compound, how does the IC50 read?
The IC50 was 2.62 µM.

With `CN(CCO)c1ccc(NC(=O)COc2ccc(C(F)(F)F)cc2)cn1` as the compound, how does the IC50 read?
Its IC50 is over 10 µM.

How did the IC50 turn out when `CN(CCO)c1ccc(NC(=O)COc2ccc(C(C)(C)C)cc2Br)cn1` was run?
The IC50 was 0.086 µM.

`CN(C)c1ccc(NC(=O)COc2ccc(C(C)(C)C)cc2)cn1` was tested. Which IC50 did it give?
Its IC50 is 0.059 µM.

With `CN(CCO)c1ncc(NC(=O)COc2ccc(C(C)(C)C)cc2)cc1Cl` as the compound, how does the IC50 read?
Its IC50 is 0.044 µM.

For `CN(CCO)c1ccc(NC(=O)COc2ccccc2)cn1`, which IC50 is on record?
Its IC50 is over 10 µM.

For `CN(CCO)c1ccc(NC(=O)COc2ccc(C(C)(C)C)cc2C(C)(C)C)cn1`, which IC50 is on record?
Its IC50 is 0.107 µM.

With `Cc1cc(NC(=O)COc2ccc(C(C)(C)C)cc2)cnc1N(C)CCO` as the compound, how does the IC50 read?
The IC50 was 0.13 µM.

With `CCN(C)c1ccc(NC(=O)COc2ccc(C(C)(C)C)cc2)cn1` as the compound, how does the IC50 read?
The IC50 was 0.583 µM.

Which IC50 does the source give for `CN(CCO)c1ccc(NC(=O)COc2ccc(C34CC5CC(CC(C5)C3)C4)cc2)cn1` here?
Its IC50 is over 10 µM.

With `CN(CCO)c1ccc(NC(=O)COc2ccc(C(C)(C)C)cc2)cn1` as the compound, how does the IC50 read?
The IC50 was 0.033 µM.

`CC(C)c1ccc(OCC(=O)Nc2ccc(N(C)CCO)nc2)cc1` was tested. Which IC50 did it give?
Its IC50 is 0.11 µM.

With `CC(C)(C)c1ccc(OCC(=O)Nc2ccc(N3CCCC3)nc2)cc1` as the compound, how does the IC50 read?
The IC50 was 0.411 µM.

Which IC50 does the source give for `CC(C)(C)c1ccc(OCC(=O)Nc2ccc(N3CCC(O)C3)nc2)cc1` (centres undefined) here?
Its IC50 is 0.516 µM.

How did the IC50 turn out when `CN(CCO)c1ccc(NC(=O)COc2ccc(C(C)(C)C)cc2N2CCCCC2)cn1` was run?
The IC50 was 0.941 µM.

With `O=C(Nc1ccccc1Br)N[C@H]1CCN(c2ccc(C(F)(F)F)cn2)C1` as the compound, how does the IC50 read?
The IC50 was 0.12 µM.

Which IC50 does the source give for `CN(CCO)c1ccc(NC(=O)COc2ccccc2C(C)(C)C)cn1` here?
Its IC50 is 0.796 µM.
